Assay results as given in ChEMBL document CHEMBL1150763, “Discovery of imidazo[1,5-c]imidazol-3-ones: weakly basic, orally active factor Xa inhibitors” (J Med Chem, 2008).

Experiments:
Coagulation factor X = Coagulation factor X (Homo sapiens, UniProt P00742); assay: Inhibition of human factor 10a
Plasma [1] = assay: Anticoagulant potency in mouse plasma assessed as concentration required to double the time to clot formation by PT assay; format: functional
CYP3A4 = CYP3A4 (Homo sapiens, UniProt P08684); assay: Inhibition of CYP3A4 expressed in human B-lymphoblastoid cells at 10 uM; format: ADME, cell-based
How it was run: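 Recombinant CYP3A4 (10 nM, from CYP3A4-expressing human B-lymphoblastoid cells) incubated with 100 µM testosterone and 10 µM test compound for 30 min at 37 °C; 6β-hydroxytestosterone formation quantified by HPLC-UV.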

Plasma [2] = assay: Anticoagulant potency in human plasma assessed as concentration required to double the time to clot formation by PT assay; format: functional
How it was run: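 Human normal plasma mixed with compound dilutions in DMSO (1.5 µL into 48.5 µL), preincubated 4 min at 37 °C, clotting started with thromboplastin and timed on an automatic coagulometer. Prolongation relative to DMSO; concentration doubling clotting time derived by least-squares regression; mean of duplicates.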

[3] = Basicity, pKa by titration method; format: physicochemical
Plasma [4] = assay: Anticoagulant activity in mouse plasma assessed as ratio of prothrombin time in drug to untreated control at 30 mg/kg, po; format: functional
How it was run: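 Male ICR mice (30-35 g), fasted >12 h, dosed orally at 30 mg/kg as suspension in 0.5% methylcellulose; vehicle controls. Citrated aortic blood drawn 1 h post-dose under pentobarbital anaesthesia, spun 1000g 10 min to platelet-poor plasma. PT on 50 µL plasma preincubated 4 min at 37 °C, started with thromboplastin; clotting time expressed relative to control group (n = 3).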

physchem = conditions: buffer, pH 7.4
[5] = Total clearance in cynomolgus monkey in fed state at 0.3 mg, iv; format: ADME, organism-based, Macaca fascicularis; conditions: in vivo
How it was run: (§1)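 Male SD rats (8 weeks old) or cynomolgus monkeys, n = 3, given 0.3 mg/kg intravenously in DMA/PEG400. Blood sampled at 5, 10, 15, 30 min and 1, 2, 4, 8, 24 h (rat tail vein, monkey femoral vein); acetonitrile-deproteinized plasma diluted in pH 3.0 ammonium formate and quantified by LC/MS/MS.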

[6] = Inhibition of trypsin
[7] = Mean residence time in Sprague-Dawley rat in fasted state at 3 mg/kg, po; format: ADME, organism-based; set-up: dose 3 mg/kg, route oral; conditions: in vivo
How it was run: (§2)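 Male animals (SD rats 8 weeks old or cynomolgus monkeys, n = 3), fasted or fed, given 3 mg/kg orally as 0.5% methylcellulose suspension. Blood at 15, 30 min and 1, 2, 4, 8, 24 h (rat tail vein, monkey femoral vein); plasma deproteinized with acetonitrile, diluted in pH 3.0 ammonium formate, analysed by LC/MS/MS in positive ion mode.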

[8] = Mean residence time in cynomolgus monkey in fed state at 0.3 mg, iv; format: ADME, organism-based, Macaca fascicularis; conditions: in vivo; how it was run: as §1
[9] = AUC (0 to 24 hrs) in Sprague-Dawley rat in fed state at 3 mg/kg, po; format: ADME, organism-based; set-up: time < 24 hr, dose 3 mg/kg, route oral; conditions: plasma
How it was run: (§3)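 Male SD (IGS) rats, 8 weeks old, n = 3, fasted or fed; dosed iv at 0.3 mg/kg in DMA/PEG400 or orally at 3 mg/kg as 0.5% methylcellulose suspension. Tail-vein blood drawn 5 min–24 h (iv) or 15 min–24 h (po). Plasma deproteinized with acetonitrile, diluted in 0.01 mol/L HCO₂NH₄ pH 3.0, and quantified by LC/MS/MS in positive ion mode.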

[10] = Mean residence time in Sprague-Dawley rat in fed state at 3 mg/kg, po; format: ADME, organism-based; set-up: dose 3 mg/kg, route oral; conditions: in vivo; how it was run: as §2
[11] = Tmax in Sprague-Dawley rat in fed state at 3 mg/kg, po; format: ADME, organism-based; set-up: dose 3 mg/kg, route oral; conditions: in vivo; how it was run: as §2
[12] = AUC (0 to 24 hrs) in cynomolgus monkey in fed state at 0.3 mg, iv; format: ADME, organism-based, Macaca fascicularis; set-up: dose 0.3 mg, time < 24 hr, route intravenous; conditions: plasma
How it was run: (§4)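 Male cynomolgus monkeys, n = 3, fasted or fed; single dose iv 0.3 mg/kg (DMA/PEG400) or po 3 mg/kg (0.5% methylcellulose suspension). Femoral-vein blood sampled 5 min–24 h after iv, 15 min–24 h after oral. Plasma deproteinized with acetonitrile, supernatant diluted in 0.01 mol/L HCO₂NH₄ pH 3.0, drug measured by LC/MS/MS.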

[13] = Cmin in cynomolgus monkey in fed state at 0.3 mg, iv after 5 mins; format: ADME, organism-based, Macaca fascicularis; conditions: in vivo, read-out: Cmin; how it was run: as §1
[14] = Cmax in cynomolgus monkey in fed state at 3 mg/kg, po; format: ADME, organism-based, Macaca fascicularis; set-up: dose 3 mg/kg, route oral; conditions: in vivo; how it was run: as §2
[15] = AUC (0 to 24 hrs) in Sprague-Dawley rat in fasted state at 3 mg/kg, po; format: ADME, organism-based; set-up: time < 24 hr, dose 3 mg/kg, route oral; conditions: plasma; how it was run: as §3
[16] = Total clearance in Sprague-Dawley rat in fed state at 0.3 mg, iv; format: ADME, organism-based; conditions: in vivo; how it was run: as §1
[17] = AUC (0 to 24 hrs) in cynomolgus monkey in fed state at 3 mg/kg, po; format: ADME, organism-based, Macaca fascicularis; set-up: time < 24 hr, dose 3 mg/kg, route oral; conditions: plasma; how it was run: as §4
[18] = AUC (0 to 24 hrs) in cynomolgus monkey in fasted state at 3 mg/kg, po; format: ADME, organism-based, Macaca fascicularis; set-up: time < 24 hr, dose 3 mg/kg, route oral; conditions: plasma; how it was run: as §4
[19] = Cmax in Sprague-Dawley rat in fasted state at 3 mg/kg, po; format: ADME, organism-based; set-up: dose 3 mg/kg, route oral; conditions: in vivo; how it was run: as §2
Prothrombin = Prothrombin (Homo sapiens, UniProt P00734); assay: Inhibition of thrombin
Rattus norvegicus [20] = assay: Effect on bleeding time in Sprague-Dawley rat at 30 mg/kg, po; format: functional
How it was run: (§5)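 Male Sprague-Dawley rats (7 weeks old) dosed orally 30 min beforehand, then anaesthetized with pentobarbital; tail transected 2-3 mm from tip, blood blotted every 30 s until bleeding stopped or 30 min elapsed; mean ± SEM, n = 6.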

[21] = Tmax in Sprague-Dawley rat in fasted state at 3 mg/kg, po; format: ADME, organism-based; set-up: dose 3 mg/kg, route oral; conditions: in vivo; how it was run: as §2
[22] = Bioavailability in cynomolgus monkey in fed state at 3 mg/kg, po; format: ADME, organism-based, Macaca fascicularis; conditions: in vivo
How it was run: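 Male cynomolgus monkeys, fed, given 3 mg/kg orally as 0.5% methylcellulose suspension and 0.3 mg/kg iv in DMA/PEG400 (n = 3); femoral vein plasma sampled to 24 h, deproteinized with acetonitrile and quantified by LC/MS/MS.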

[23] = Bioavailability in Sprague-Dawley rat in fed state at 3 mg/kg, po; format: ADME, organism-based; conditions: in vivo
How it was run: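 Male SD (IGS) rats, 8 weeks old, n = 3, fed or fasted. Dosed iv at 0.3 mg/kg in DMA/PEG400 and po at 3 mg/kg as a 0.5% methylcellulose suspension. Tail-vein blood taken at 15, 30 min and 1, 2, 4, 8, 24 h after oral dosing (iv adds 5 and 10 min). Plasma deproteinized with acetonitrile and assayed by LC/MS/MS.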

[24] = biological target: Tissue-type plasminogen activator (Homo sapiens, UniProt P00750); assay: Inhibition of tPA
[25] = Volume of distribution in steady state in cynomolgus monkey in fed state at 0.3 mg, iv; format: ADME, organism-based, Macaca fascicularis; conditions: in vivo, read-out: Vdss; how it was run: as §1
[26] = Tmax in cynomolgus monkey in fed state at 3 mg/kg, po; format: ADME, organism-based, Macaca fascicularis; set-up: dose 3 mg/kg, route oral; conditions: in vivo; how it was run: as §2
Rattus norvegicus [27] = assay: Effect on bleeding time in Sprague-Dawley rat at 100 mg/kg, po; format: functional; how it was run: as §5
[28] = Cmax in cynomolgus monkey in fasted state at 3 mg/kg, po; format: ADME, organism-based, Macaca fascicularis; set-up: dose 3 mg/kg, route oral; conditions: in vivo; how it was run: as §2
[29] = AUC (0 to 24 hrs) in Sprague-Dawley rat in fed state at 0.3 mg, iv; format: ADME, organism-based; set-up: time < 24 hr, dose 0.3 mg, route intravenous; conditions: plasma; how it was run: as §3
[30] = Cmax in Sprague-Dawley rat in fed state at 3 mg/kg, po; format: ADME, organism-based; set-up: dose 3 mg/kg, route oral; conditions: in vivo; how it was run: as §2
Plasminogen = Plasminogen (Homo sapiens, UniProt P00747); assay: Inhibition of plasmin
[31] = Tmax in cynomolgus monkey in fasted state at 3 mg/kg, po; format: ADME, organism-based, Macaca fascicularis; set-up: dose 3 mg/kg, route oral; conditions: in vivo; how it was run: as §2
[32] = Cmin in Sprague-Dawley rat in fed state at 0.3 mg, iv after 5 mins; format: ADME, organism-based; conditions: in vivo, read-out: Cmin; how it was run: as §1
[33] = Mean residence time in cynomolgus monkey in fasted state at 3 mg/kg, po; format: ADME, organism-based, Macaca fascicularis; set-up: dose 3 mg/kg, route oral; conditions: in vivo; how it was run: as §2
[34] = Mean residence time in Sprague-Dawley rat in fed state at 0.3 mg, iv; format: ADME, organism-based; conditions: in vivo; how it was run: as §1
[35] = Mean residence time in cynomolgus monkey in fed state at 3 mg/kg, po; format: ADME, organism-based, Macaca fascicularis; set-up: dose 3 mg/kg, route oral; conditions: in vivo; how it was run: as §2
[36] = Volume of distribution in steady state in Sprague-Dawley rat in fed state at 0.3 mg, iv; format: ADME, organism-based; conditions: in vivo, read-out: Vdss; how it was run: as §1

Sequence of Coagulation factor X (P00742 41-179 limits assumed): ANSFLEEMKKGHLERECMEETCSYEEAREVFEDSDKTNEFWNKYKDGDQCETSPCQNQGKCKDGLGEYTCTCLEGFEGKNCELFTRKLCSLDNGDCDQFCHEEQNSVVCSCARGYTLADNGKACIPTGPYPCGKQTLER
Sequence of Coagulation factor X (P00742 235-488 limits assumed): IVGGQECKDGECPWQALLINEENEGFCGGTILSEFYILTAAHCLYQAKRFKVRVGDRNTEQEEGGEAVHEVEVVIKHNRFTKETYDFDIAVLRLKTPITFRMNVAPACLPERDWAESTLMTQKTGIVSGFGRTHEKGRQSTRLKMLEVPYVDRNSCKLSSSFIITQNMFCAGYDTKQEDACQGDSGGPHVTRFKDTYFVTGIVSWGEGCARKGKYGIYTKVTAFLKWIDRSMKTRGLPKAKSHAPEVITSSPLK
Sequence of CYP3A4 (P08684 whole entry): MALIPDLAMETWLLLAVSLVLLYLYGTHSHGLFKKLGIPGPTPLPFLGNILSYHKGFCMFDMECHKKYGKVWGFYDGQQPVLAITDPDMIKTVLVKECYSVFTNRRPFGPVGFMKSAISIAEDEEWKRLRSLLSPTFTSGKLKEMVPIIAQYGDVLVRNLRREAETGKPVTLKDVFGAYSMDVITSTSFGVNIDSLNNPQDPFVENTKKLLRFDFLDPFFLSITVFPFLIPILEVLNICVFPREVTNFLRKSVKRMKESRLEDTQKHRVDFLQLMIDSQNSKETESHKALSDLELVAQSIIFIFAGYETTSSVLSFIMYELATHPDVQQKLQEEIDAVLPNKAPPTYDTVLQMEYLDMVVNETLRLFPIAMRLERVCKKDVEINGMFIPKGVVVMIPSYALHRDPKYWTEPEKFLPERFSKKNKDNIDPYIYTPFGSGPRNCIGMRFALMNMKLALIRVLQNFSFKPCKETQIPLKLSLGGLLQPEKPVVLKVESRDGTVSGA
Sequence of Tissue-type plasminogen activator (P00750 whole entry): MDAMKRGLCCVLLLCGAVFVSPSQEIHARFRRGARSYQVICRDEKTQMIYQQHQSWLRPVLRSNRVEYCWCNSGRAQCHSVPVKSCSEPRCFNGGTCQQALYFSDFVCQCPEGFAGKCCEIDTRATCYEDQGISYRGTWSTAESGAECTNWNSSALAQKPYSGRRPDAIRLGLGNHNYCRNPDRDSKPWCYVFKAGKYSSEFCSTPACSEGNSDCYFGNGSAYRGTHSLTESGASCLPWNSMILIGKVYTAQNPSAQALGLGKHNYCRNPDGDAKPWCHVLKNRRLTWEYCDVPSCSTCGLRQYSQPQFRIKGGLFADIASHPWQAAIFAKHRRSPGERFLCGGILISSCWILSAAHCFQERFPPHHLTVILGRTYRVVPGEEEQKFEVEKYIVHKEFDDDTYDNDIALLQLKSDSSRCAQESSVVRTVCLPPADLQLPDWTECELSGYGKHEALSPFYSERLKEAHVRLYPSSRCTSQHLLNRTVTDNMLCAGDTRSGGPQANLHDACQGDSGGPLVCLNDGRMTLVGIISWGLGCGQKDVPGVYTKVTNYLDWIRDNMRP
Sequence of Plasminogen (P00747 97-580 limits assumed): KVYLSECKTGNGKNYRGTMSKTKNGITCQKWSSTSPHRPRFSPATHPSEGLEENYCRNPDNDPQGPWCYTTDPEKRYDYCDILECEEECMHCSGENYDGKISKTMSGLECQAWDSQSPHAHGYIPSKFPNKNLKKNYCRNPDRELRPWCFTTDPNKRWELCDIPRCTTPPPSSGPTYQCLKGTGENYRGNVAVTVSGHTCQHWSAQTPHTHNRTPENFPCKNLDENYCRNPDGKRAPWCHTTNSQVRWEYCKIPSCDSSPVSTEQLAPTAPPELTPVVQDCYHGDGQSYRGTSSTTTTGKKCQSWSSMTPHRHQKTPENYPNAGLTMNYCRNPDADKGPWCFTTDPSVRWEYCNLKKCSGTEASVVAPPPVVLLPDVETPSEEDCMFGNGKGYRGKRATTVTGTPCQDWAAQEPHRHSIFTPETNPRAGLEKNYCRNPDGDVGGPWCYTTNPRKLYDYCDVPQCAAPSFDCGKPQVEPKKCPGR
Sequence of Plasminogen (P00747 581-810 limits assumed): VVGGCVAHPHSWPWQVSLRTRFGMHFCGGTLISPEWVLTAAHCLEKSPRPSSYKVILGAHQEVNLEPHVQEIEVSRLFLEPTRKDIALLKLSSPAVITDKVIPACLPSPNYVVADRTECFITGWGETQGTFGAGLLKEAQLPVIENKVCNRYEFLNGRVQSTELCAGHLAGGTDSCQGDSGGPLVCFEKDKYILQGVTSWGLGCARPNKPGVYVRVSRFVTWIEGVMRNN

## Cc1nc(C)n2c1CN(C1CCN(C(=O)CCS(=O)(=O)c3ccc4cc(Cl)ccc4c3)CC1)C2=O
Coagulation factor X
  IC50: 5.3 nM
Plasma [1]
  Activity: 2.5 µM
CYP3A4
  inhibition at 10 µM: 62%
Plasma [2]
  Activity: 1.2 µM
[3]
  pKa: 5.4
Plasma [4]
  Ratio: 2
physchem
  logD: 2.5

## O=C(CCS(=O)(=O)c1ccc2cc(Cl)ccc2c1)N1CCC(c2cnc3ccccn23)CC1
Coagulation factor X
  IC50: 12 nM
Plasma [2]
  Activity: 2.2 µM
[3]
  pKa: 5.9
physchem
  logD: 2.5

## O=C(CCS(=O)(=O)c1ccc2cc(Cl)ccc2c1)N1CCC(c2ncc[nH]2)CC1
Coagulation factor X
  IC50: 1600 nM
Plasma [2]
  Activity: >10 µM

## Cc1ncc2n1C(=O)N(C1CCN(C(=O)CCS(=O)(=O)c3ccc4cc(Cl)ccc4c3)CC1)C2
[5]
  clearance: 9.02 mL/min/kg
[6]
  Ki: > 60 µM
[7]
  MRT: 1.5 h
[8]
  MRT: 1 h
[9]
  AUC(0-t) at 24 h: 597 ng·h/mL
[10]
  MRT: 3.6 h
[11]
  Tmax: 1.2 h
[12]
  AUC(0-t) at 24 h: 565 ng·h/mL
[13]
  concentration at 5 min: 612 ng/mL
[14]
  Cmax: 269 ng/mL
Plasma [1]
  Activity: 2 µM
[15]
  AUC(0-t) at 24 h: 417 ng·h/mL
[16]
  clearance: 20.8 mL/min/kg
[17]
  AUC(0-t) at 24 h: 2590 ng·h/mL
[18]
  AUC(0-t) at 24 h: 2120 ng·h/mL
[19]
  Cmax: 570 ng/mL
Prothrombin
  Ki: 6.2 µM
Rattus norvegicus [20]
  Time: 490 s
[21]
  Tmax: 18 min
[22]
  bioavailability: 46%
[23]
  bioavailability: 24%
[24]
  Ki: > 60 µM
[25]
  Vd: 0.556 L/kg
[26]
  Tmax: 2.3 h
CYP3A4
  inhibition at 10 µM: 23%
Rattus norvegicus [27]
  Time: 1040 s
Plasma [2]
  Activity: 1 µM
[28]
  Cmax: 1200 ng/mL
[3]
  pKa: 5
[29]
  AUC(0-t) at 24 h: 245 ng·h/mL
[30]
  Cmax: 145 ng/mL
Plasminogen
  Ki: > 60 µM
[31]
  Tmax: 48 min
[32]
  concentration at 5 min: 291 ng/mL
[33]
  MRT: 1.6 h
[34]
  MRT: 42 min
physchem
  logD: 2.3
[35]
  MRT: 7 h
[36]
  Vd: 0.888 L/kg

## Cc1nccn1CC1CCN(C(=O)CCS(=O)(=O)c2ccc3cc(Cl)ccc3c2)CC1
Coagulation factor X
  IC50: 910 nM
Plasma [2]
  Activity: 7.7 µM

## Cn1ccnc1C1CCN(C(=O)CCS(=O)(=O)c2ccc3cc(Cl)ccc3c2)CC1
Coagulation factor X
  IC50: 56 nM
Plasma [2]
  Activity: 2.1 µM
